Assays:
dengue virus type 3 = test: Antiviral activity against Dengue virus 3 D3MY05-34640 infected in human HuH7 replicon cells expressing Renilla luciferase and neomycin-resistance genes assessed as reduction in viral replication incubated for 48 hrs by luciferase reporter replicon-based assay; format: functional, organism-based; settings: D3MY05-34640, Huh-7, 48 h
Summary of the method: (§1)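 Huh7 cells stably carrying a Renilla luciferase/neomycin-resistance replicon (DENV-1 WestPac, DENV-2 NGC, DENV-3 D3MY05-34640 or DENV-4 D4MY01-22713). Cells seeded at 10k per well and incubated overnight at 37 °C, 5% CO2. Then exposed to 2-fold serial compound dilutions for 48 h, in duplicate. Luciferase read with a live-cell substrate. EC50 from four-parameter logistic fit.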

dengue virus type 1 = test: Antiviral activity against Dengue virus 1 WestPac infected in human HuH7 replicon cells expressing Renilla luciferase and neomycin-resistance genes assessed as reduction in viral replication incubated for 48 hrs by luciferase reporter replicon-based assay; format: functional, organism-based; settings: Huh-7, 48 h; summary of the method: as §1
dengue virus type 4 = test: Antiviral activity against Dengue virus 4 D4MY01-22713 infected in human HuH7 replicon cells expressing Renilla luciferase and neomycin-resistance genes assessed as reduction in viral replication incubated for 48 hrs by luciferase reporter replicon-based assay; format: functional, organism-based; settings: D4MY01-22713, Huh-7, 48 h; summary of the method: as §1
dengue virus type 2 = test: Antiviral activity against Dengue virus 2 NGC infected in human HuH7 replicon cells expressing Renilla luciferase and neomycin-resistance genes assessed as reduction in viral replication incubated for 48 hrs by luciferase reporter replicon-based assay; format: functional, organism-based; settings: Huh-7, 48 h; summary of the method: as §1
[1] = Cytotoxicity in human HuH7 replicon cells infected with Dengue virus 2 NGC assessed as reduction in cell viability incubated for 48 hrs by Cell-titer-Glo reagent based assay; set-up: species or system Huh-7
Summary of the method: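 Huh7 cells or Huh7 replicon cells plated, then held at 37 °C with 5% CO₂ overnight. Exposed to 2-fold serial compound dilutions for 48 h, in duplicate. Viability read with CellTiter-Glo and normalized to 0.45% DMSO wells set at 100%. CC50 from four-parameter logistic fit.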

Row | SMILES | EC50 (dengue virus type 3) [µM] | EC50 (dengue virus type 1) [µM] | EC50 (dengue virus type 4) [µM] | EC50 (dengue virus type 2) [µM] | CC50 at 48 h [1] [µM]
1 | COCOCCN1C(=O)[C@]2(CC(=O)Nc3c2nnn3[C@@H](C)c2ccc(Cl)cc2)c2cc(Cl)ccc21 | 0.019 | > 5 | > 5 | 0.092 | > 10
2 | C[C@@H](c1ccc(Cl)cc1)n1nnc2c1NC(=O)C[C@]21C(=O)N(Cc2ccc(Cl)cc2)c2ccc(Cl)cc21 | 0.2 | 2.2 | 6.5 | 3.3 | > 10
3 | C[C@@H](c1ccc(Cl)cc1)n1nnc2c1NC(=O)C[C@]21C(=O)N(C)c2ccc(Cl)cc21 | 0.004 | > 5 | > 5 | 0.019 | > 10
4 | CNCCN1C(=O)[C@]2(CC(=O)Nc3c2nnn3[C@@H](C)c2ccc(Cl)cc2)c2cc(Cl)ccc21 | 0.022 | > 5 | > 5 | 0.12 | > 10
5 | C[C@@H](c1ccc(Cl)cc1)n1nnc2c1NC(=O)C[C@]21C(=O)N(CCCBr)c2ccc(Cl)cc21 | 0.076 | 2.4 | 3.2 | 0.25 | > 10
6 | C[C@@H](c1ccc(Cl)cc1)n1nnc2c1NC(=O)C[C@]21C(=O)N(CCc2ccccc2)c2ccc(Cl)cc21 | 0.19 | 1.1 | > 5 | 0.6 | > 10
7 | C[C@@H](c1ccc(Cl)cc1)n1nnc2c1NC(=O)C[C@]21C(=O)N(CCF)c2ccc(Cl)cc21 | 0.009 | > 5 | > 5 | 0.038 | > 10
8 | CCCCCCCCCCN1C(=O)[C@]2(CC(=O)Nc3c2nnn3[C@@H](C)c2ccc(Cl)cc2)c2cc(Cl)ccc21 | 1.2 | 3.4 | 7.3 | > 10 | > 10
9 | CCCN1C(=O)[C@]2(CC(=O)Nc3c2nnn3[C@@H](C)c2ccc(Cl)cc2)c2cc(Cl)ccc21 | 0.01 | 1.9 | > 5 | 0.071 | > 10
10 | C[C@@H](c1ccc(Cl)cc1)n1nnc2c1NC(=O)C[C@]21C(=O)N(CCCCCCCCN(C)C)c2ccc(Cl)cc21 | 0.042 | > 5 | > 5 | 0.49 | > 10
11 | C[C@@H](c1ccc(Cl)cc1)n1nnc2c1NC(=O)C[C@]21C(=O)N(CCCCN2CCCCC2)c2ccc(Cl)cc21 | 0.078 | > 5 | > 5 | 0.35 | > 10
12 | C[C@@H](c1ccc(Cl)cc1)n1nnc2c1N(C)C(=O)C(C)(C)[C@]21C(=O)N(C)c2ccc(Cl)cc21 | > 5 | > 5 | > 5 | > 5 | > 10
13 | C[C@@H](c1ccc(Cl)cc1)n1nnc2c1NC(=O)C[C@]21C(=O)N(CCCCCl)c2ccc(Cl)cc21 | 0.019 | > 5 | > 5 | 0.073 | > 10
14 | CC#CCN1C(=O)[C@]2(CC(=O)Nc3c2nnn3[C@@H](C)c2ccc(Cl)cc2)c2cc(Cl)ccc21 | 0.02 | > 5 | > 5 | 0.063 | > 10
15 | C[C@@H](c1ccc(Cl)cc1)n1nnc2c1NC(=O)C[C@]21C(=O)N(Cc2ccncc2)c2ccc(Cl)cc21 | 0.025 | > 5 | > 5 | 0.072 | > 10
16 | CC(C)CN1C(=O)[C@]2(CC(=O)Nc3c2nnn3[C@@H](C)c2ccc(Cl)cc2)c2cc(Cl)ccc21 | 0.02 | 1.3 | > 5 | 0.15 | > 10
17 | C[C@@H](c1ccc(Cl)cc1)n1nnc2c1NC(=O)C[C@]21C(=O)N(CCCN(C)C)c2ccc(Cl)cc21 | 0.001 | > 5 | > 5 | 0.025 | > 10
18 | C[C@@H](c1ccc(Cl)cc1)n1nnc2c1NC(=O)C[C@]21C(=O)N(CCCCN(C)C)c2ccc(Cl)cc21 | 0.038 | > 5 | > 5 | 0.19 | > 10
19 | C[C@@H](c1ccc(Cl)cc1)n1nnc2c1NC(=O)C[C@]21C(=O)N(Cc2cccnc2)c2ccc(Cl)cc21 | 0.021 | 3.2 | > 5 | 0.029 | > 10
20 | COC(=O)CN1C(=O)C[C@]2(C(=O)Nc3ccc(Cl)cc32)c2nnn([C@@H](C)c3ccc(Cl)cc3)c21 | 2.7 | > 10 | > 10 | > 10 | > 10
21 | C[C@@H](c1ccc(Cl)cc1)n1nnc2c1NC(=O)C[C@]21C(=O)N(CCN(C)CCS(C)(=O)=O)c2ccc(Cl)cc21 | 0.018 | > 5 | > 5 | 0.077 | > 10
22 | COCCCN1C(=O)[C@]2(CC(=O)Nc3c2nnn3[C@@H](C)c2ccc(Cl)cc2)c2cc(Cl)ccc21 | 0.009 | > 5 | > 5 | 0.04 | > 10
23 | C[C@@H](c1ccc(Cl)cc1)n1nnc2c1NC(=O)C[C@]21C(=O)N(Cc2ccccc2)c2ccc(Cl)cc21 | 0.02 | 2 | > 5 | 0.15 | > 10
24 | CCN1C(=O)[C@]2(CC(=O)Nc3c2nnn3[C@@H](C)c2ccc(Cl)cc2)c2cc(Cl)ccc21 | 0.006 | 2.5 | > 5 | 0.024 | > 10
25 | COc1cc(CN2C(=O)[C@]3(CC(=O)Nc4c3nnn4[C@@H](C)c3ccc(Cl)cc3)c3cc(Cl)ccc32)cc(OC)c1 | 0.79 | 3.4 | 7.4 | 3.1 | > 10
26 | C=CCN1C(=O)[C@]2(CC(=O)Nc3c2nnn3[C@@H](C)c2ccc(Cl)cc2)c2cc(Cl)ccc21 | 0.005 | 2.1 | > 5 | 0.038 | > 10
27 | C[C@@H](c1ccc(Cl)cc1)n1nnc2c1NC(=O)C[C@]21C(=O)N(CCN2CCOCC2)c2ccc(Cl)cc21 | 0.017 | > 5 | > 5 | 0.075 | > 10
28 | C[C@@H](c1ccc(Cl)cc1)n1nnc2c1NC(=O)C[C@]21C(=O)N(CCC(C)(C)C)c2ccc(Cl)cc21 | 0.082 | 1.1 | 3.9 | 0.87 | > 10
29 | C[C@@H](c1ccc(Cl)cc1)n1nnc2c1NC(=O)C[C@]21C(=O)N(CCO)c2ccc(Cl)cc21 | 0.01 | > 5 | > 5 | 0.037 | > 10
30 | C[C@@H](c1ccc(Cl)cc1)n1nnc2c1NC(=O)C[C@]21C(=O)N(CCN2CCC2)c2ccc(Cl)cc21 | 0.007 | > 5 | > 5 | 0.067 | > 10

Source: ChEMBL document CHEMBL4414551, “Design, Synthesis, and Biological Evaluation of Substituted 4,6-Dihydrospiro[[1,2,3]triazolo[4,5-b]pyridine-7,3'-indoline]-2',5(3H)-dione Analogues as Potent NS4B Inhibitors for the Treatment of Dengue Virus Infection” (J Med Chem, 2019)
